Assay results: ChEMBL document CHEMBL2021895 (Eur J Med Chem, 2012)

Columns and labels:
HCT-116 = assay: Cytotoxicity against human HCT116 cells after 72 hrs using resazurin dye by microtiter plate fluorimeter analysis; assay type: functional; conditions: HCT-116, 72 h
[1] = Cytotoxicity against human H1299 cells after 72 hrs using resazurin dye by microtiter plate fluorimeter analysis; assay type: functional; conditions: NCI-H1299, 72 h
[2] = Inhibition of sheep brain tubulin polymerization using DAPI by fluorescence assay; parameters: species or system Ovis aries
Procedure, shortened: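 Tubulin purified by two assembly–disassembly cycles, in 0.1 M MES, 0.5 mM MgCl2, 1 mM EGTA, 1 mM GTP, pH 6.6 (about 2-3 mg/mL). Assembly followed by DAPI fluorescence at 37°C.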

K562 = assay: Cytotoxicity against human K562 cells after 72 hrs using resazurin dye by microtiter plate fluorimeter analysis; assay type: functional; conditions: K562, 72 h
MDA-MB-231 = assay: Cytotoxicity against human MDA-MB-231 cells after 72 hrs using resazurin dye by microtiter plate fluorimeter analysis; assay type: functional; conditions: MDA-MB-231, 72 h

Row | Structure (SMILES) | GI50 (HCT-116) [nM] | GI50 [1] [nM] | IC50 [2] [nM] | GI50 (K562) [nM] | GI50 (MDA-MB-231) [nM]
1 | C=C(c1ccc(OC)c(O)c1)c1cc(OC)c(OC)c(OC)c1 | 3 | 3 | 2200 | 5 | 4
2 | COc1ccc(/C=C\c2cc(OC)c(OC)c(OC)c2)cc1O [COMBRETASTATIN A4] | 2 | 5 | – | 4 | 3
